The list is not random: actives were taken first. Their share in the collection is about 3.5%.
MrgX1 agonist: activates human MrgX1 receptor signaling. B-score at 10 µM. 0.44% of 310,000 active. MrgX1-HEK293 cells, Fluo-4 calcium fluorescence, agonist mode; stronger effect = higher value;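 active means calcium response B-score plate-corrected fluorescence ratio at least 3 library SD, with starting fluorescence B-score inside 5 SD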
Target sequence (Q96LB2 whole entry, looked up): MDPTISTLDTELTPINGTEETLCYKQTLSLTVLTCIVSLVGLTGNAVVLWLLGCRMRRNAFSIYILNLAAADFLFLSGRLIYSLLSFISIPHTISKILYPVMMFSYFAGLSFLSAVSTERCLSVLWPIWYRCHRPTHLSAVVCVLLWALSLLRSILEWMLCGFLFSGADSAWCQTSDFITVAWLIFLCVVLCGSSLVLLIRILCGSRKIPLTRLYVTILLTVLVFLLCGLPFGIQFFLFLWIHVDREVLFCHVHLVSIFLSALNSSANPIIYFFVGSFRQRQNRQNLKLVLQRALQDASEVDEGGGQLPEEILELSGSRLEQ
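Material: MrgX1-expressing HEK293 cells; input: 15,000 cells per well; doses: test compound given as first of three sequential additions; schedule: overnight plating before 1 h dye loading; technique: Fluo-4 NW calcium-flux fluorescence, kinetic read; evaluation: baseline-normalised fluorescence change ratio, B-scored; control set: plate-wise positive and negative controls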
RGS4 block: human RGS4 inhibition | P49798 | HEK293 M3R/RGS4 inducible, Fluo-4 calcium flux; stronger effect = higher value; triggered by carbachol at its EC20 | B-score at 10 µM | 0.45% of 310,000 active | AID 463165;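 active means B-score, a plate-corrected calcium signal, over three deviations above library mean, with baseline fluorescence within five deviations of library mean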;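 further: RGS4 expression induced by doxycycline in cells with stable M3 receptor; B-score is computed from the integrated fluorescence ratio over baseline after carbachol; higher B-score means a larger calcium signal and so more RGS4 inhibition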
Target sequence (P49798 whole entry, looked up): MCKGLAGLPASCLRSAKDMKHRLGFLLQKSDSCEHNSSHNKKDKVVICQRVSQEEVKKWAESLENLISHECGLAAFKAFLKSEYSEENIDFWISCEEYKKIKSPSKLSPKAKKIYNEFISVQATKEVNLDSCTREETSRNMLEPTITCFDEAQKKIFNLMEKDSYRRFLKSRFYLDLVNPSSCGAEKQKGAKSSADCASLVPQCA
MrgX1 antagonist: human MrgX1 receptor antagonism, primary screen. B-score at 10 µM. MRGX1-HEK293 calcium flux, Fluo-4, BAM8-22 antagonism; stronger effect = lower value. 1.3% of 310,000 active. Q96LB2;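 active means calcium-response B-score plate-corrected more than 3 library SD below zero, starting fluorescence within 5 deviations, no agonist response on first addition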;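 further: peak minus trough fluorescence over baseline after final BAM8-22 challenge near maximal dose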
RGS4 pot: RGS4 potentiation or activation; HEK293 M3R/inducible RGS4, carbachol calcium flux Fluo4; stronger effect = lower value; AID 463111; B-score at 10 µM; 0.92% of 310,000 active;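 active means B-score of the integrated calcium signal more than 4 SD below the library mean, with starting fluorescence not abnormally high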;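 further: negative B-score means reduced calcium response which marks RGS4 activation or potentiation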
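System – HEK293 FlpIn-TREx cells, stable M3R, doxycycline-inducible RGS4 · Reagent – ECmax carbachol challenge · Times – compound preincubation 20 min at room temperature before agonist · Technique – Fluo4 fluorescence kinetic imaging of calcium · Measure – B score of integrated Fluo4 ratio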
MrgX1 PAM: allosterically activates human MrgX1 receptor signaling; B-score at 10 µM; AID 588675; MrgX1-HEK293, Fluo-4 calcium flux, FDSS; stronger effect = higher value; 0.63% of 310,000 active;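 active means plate-corrected calcium response at least 3 library SD above typical, normal starting fluorescence, not activating the receptor alone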;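 further: compound read alongside a low EC10 to EC30 dose of BAM8-22 agonist; peak minus trough fluorescence over baseline measured at the second addition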
Numbers stand for hits.

What do the screens show for `Cc1cc(NC(=O)c2noc3c2CCc2ccccc2-3)no1`?
MrgX1 agonist: inactive; RGS4 block: inactive; MrgX1 antagonist: -7.4; RGS4 pot: inactive; MrgX1 PAM: inactive

How did COc1ccccc1OCC(=O)N/N=C/c1c(O)ccc2ccccc12 do in these assays?
MrgX1 agonist: inactive; RGS4 block: inactive; MrgX1 antagonist: inactive; RGS4 pot: -7.6; MrgX1 PAM: inactive

How did CCOc1cc2[nH]c(=S)n(C(C)C)c(=O)c2cc1OCC do in these assays?
MrgX1 agonist: inactive; RGS4 block: inactive; MrgX1 antagonist: inactive; RGS4 pot: inactive; MrgX1 PAM: inactive

How did CS(=O)(=O)c1ccc(NCCc2ccc(S(N)(=O)=O)cc2)c([N+](=O)[O-])c1 do in these assays?
MrgX1 agonist: inactive; RGS4 block: inactive; MrgX1 antagonist: inactive; RGS4 pot: inactive; MrgX1 PAM: inactive

Results for Cc1ccccc1NC(=O)c1ccco1 ?
MrgX1 agonist: inactive; RGS4 block: inactive; MrgX1 antagonist: inactive; RGS4 pot: inactive; MrgX1 PAM: inactive

Results for COc1ccc(N2CC(C(=O)N[C@@H](C)C(=O)NCc3ccccc3OC)CC2=O)cc1 (some centres undefined) ?
MrgX1 agonist: inactive; RGS4 block: inactive; MrgX1 antagonist: inactive; RGS4 pot: inactive; MrgX1 PAM: inactive

Results for CCOc1ccc(S(=O)(=O)N2CCCC(C(=O)Nc3ccccc3)C2)cc1 (centres undefined) ?
MrgX1 agonist: inactive; RGS4 block: inactive; MrgX1 antagonist: inactive; RGS4 pot: inactive; MrgX1 PAM: inactive

What do the screens show for `O=C1/C(=C/C=C/c2ccco2)SC(=S)N1NS(=O)(=O)c1ccccc1`?
MrgX1 agonist: inactive; MrgX1 antagonist: inactive; MrgX1 PAM: 7.9

How did COc1ccc(N=C2NC(=O)CS2)c([N+](=O)[O-])c1 do in these assays?
MrgX1 agonist: inactive; RGS4 block: inactive; MrgX1 antagonist: inactive; RGS4 pot: inactive; MrgX1 PAM: inactive

How did COC(=O)c1ccc(COC(=O)CCC(=O)c2cccs2)cc1 do in these assays?
MrgX1 agonist: inactive; RGS4 block: inactive; MrgX1 antagonist: inactive; RGS4 pot: inactive; MrgX1 PAM: inactive

What do the screens show for `C(=N\N(Cc1ccccc1)c1ccccc1)/c1cccnc1`?
MrgX1 agonist: inactive; RGS4 block: inactive; MrgX1 antagonist: inactive; RGS4 pot: -7.9; MrgX1 PAM: inactive

How did COc1ccc(OC)c(N=C(N)N=C(N)N)c1 do in these assays?
MrgX1 agonist: inactive; RGS4 block: inactive; MrgX1 antagonist: inactive; RGS4 pot: inactive; MrgX1 PAM: inactive

What do the screens show for `Cc1ccc(C(=O)N2CCN=C2SCc2ccc([N+](=O)[O-])cc2)cc1`?
MrgX1 agonist: inactive; RGS4 block: inactive; MrgX1 antagonist: -7.1; RGS4 pot: inactive; MrgX1 PAM: inactive

Results for COc1cccc(NC(=O)CN(C)C(=O)CCNC(=O)c2ccc(Br)cc2)c1 ?
MrgX1 agonist: inactive; RGS4 block: inactive; MrgX1 antagonist: -8.9; RGS4 pot: inactive; MrgX1 PAM: inactive

How did Cc1ccc(S(=O)(=O)NNC(=O)c2cccc(O)c2)cc1 do in these assays?
MrgX1 agonist: inactive; RGS4 block: inactive; MrgX1 antagonist: -6.5; RGS4 pot: inactive; MrgX1 PAM: inactive

Results for N#C/C(=C\c1ccccc1)C(=O)Nc1nncs1 ?
MrgX1 agonist: inactive; RGS4 block: inactive; MrgX1 antagonist: inactive; RGS4 pot: inactive; MrgX1 PAM: 8.03

Results for N#Cc1nc(COc2ccc(Cl)cc2)oc1N1CCN(Cc2ccccc2)CC1 ?
MrgX1 agonist: inactive; RGS4 block: inactive; MrgX1 antagonist: inactive; RGS4 pot: -7; MrgX1 PAM: inactive

How did O=C(O)C1CCCN(S(=O)(=O)c2ccc(-c3ccc(=O)[nH]n3)s2)C1 (centres undefined) do in these assays?
MrgX1 agonist: inactive; RGS4 block: inactive; MrgX1 antagonist: inactive; RGS4 pot: inactive; MrgX1 PAM: inactive

What do the screens show for `CCN1CCN(c2ccc(S(=O)(=O)N3CCCCC3)cc2NC(=O)c2cccc(OC(F)F)c2)CC1`?
MrgX1 agonist: inactive; RGS4 block: inactive; MrgX1 antagonist: inactive; RGS4 pot: inactive; MrgX1 PAM: inactive

Results for O=C(Nc1ccc(O)cc1)c1cc2ccccc2c(=O)s1 ?
MrgX1 agonist: inactive; RGS4 block: inactive; MrgX1 antagonist: inactive; RGS4 pot: inactive; MrgX1 PAM: inactive

What do the screens show for `CCOC(=O)CSc1nc(N)c(C#N)c(-c2cccs2)c1C#N`?
MrgX1 agonist: inactive; RGS4 block: inactive; MrgX1 antagonist: inactive; RGS4 pot: inactive; MrgX1 PAM: inactive

Results for Cc1ccc(S(=O)(=O)Nc2c(O)ccc3ccccc23)cc1 ?
MrgX1 agonist: 46.7; RGS4 block: inactive; MrgX1 antagonist: inactive; RGS4 pot: inactive; MrgX1 PAM: inactive

What do the screens show for `Nc1nccnc1C(=O)OCC(=O)NNC(=O)c1ccccc1`?
MrgX1 agonist: inactive; RGS4 block: inactive; MrgX1 antagonist: inactive; RGS4 pot: inactive; MrgX1 PAM: inactive

How did O=C(O)c1cccc(-c2ccc(/C=c3/sc4nc5ccccc5n4c3=O)o2)c1 do in these assays?
MrgX1 agonist: inactive; RGS4 block: inactive; MrgX1 antagonist: -12; RGS4 pot: inactive; MrgX1 PAM: inactive

Results for COCCN(C(=S)Nc1cccc(C)c1)C(C)c1cccs1 (centres undefined) ?
MrgX1 agonist: inactive; RGS4 block: inactive; MrgX1 antagonist: inactive; RGS4 pot: inactive; MrgX1 PAM: inactive

What do the screens show for `Cn1cc(Br)c(NS(=O)(=O)c2ccc(Cl)s2)n1`?
MrgX1 agonist: inactive; RGS4 block: inactive; MrgX1 antagonist: inactive; RGS4 pot: inactive; MrgX1 PAM: inactive

How did Cc1cccc(-n2ncc3c(NC(C)C)ncnc32)c1 do in these assays?
MrgX1 agonist: inactive; RGS4 block: inactive; MrgX1 antagonist: inactive; RGS4 pot: inactive; MrgX1 PAM: inactive

What do the screens show for `CC(C)Oc1cccc(-c2cc(C(=O)N3CCN(c4ncccn4)CC3)c3ccccc3n2)c1`?
MrgX1 agonist: inactive; RGS4 block: inactive; MrgX1 antagonist: inactive; RGS4 pot: -7.4; MrgX1 PAM: inactive

Results for COc1cc(N2C(=O)C=CC2=O)c(OC)cc1Cl ?
MrgX1 agonist: inactive; RGS4 block: inactive; MrgX1 antagonist: inactive; RGS4 pot: -7.1; MrgX1 PAM: inactive

What do the screens show for `Cc1cc(C)nc(NS(=O)(=O)c2ccc(NC(=O)CSc3nc(-c4ccccc4)c(C#N)c(=O)[nH]3)cc2)n1`?
MrgX1 agonist: inactive; RGS4 block: inactive; MrgX1 antagonist: inactive; RGS4 pot: inactive; MrgX1 PAM: inactive

Results for COc1cccc(N(CC(=O)NCCSCc2ccco2)S(=O)(=O)c2ccccc2)c1 ?
MrgX1 agonist: inactive; RGS4 block: inactive; MrgX1 antagonist: inactive; RGS4 pot: inactive; MrgX1 PAM: 7.2

How did Cc1cc(=O)oc2cc(OCC(=O)N3CCN(C(=O)C4COc5ccccc5O4)CC3)ccc12 (centres undefined) do in these assays?
MrgX1 agonist: inactive; RGS4 block: inactive; MrgX1 antagonist: inactive; RGS4 pot: inactive; MrgX1 PAM: inactive

Results for CCOC(=O)N1CCN(C(=O)c2oc3ccc(S(=O)(=O)N(CC)CC)cc3c2C)CC1 ?
MrgX1 agonist: inactive; RGS4 block: inactive; MrgX1 antagonist: inactive; RGS4 pot: inactive; MrgX1 PAM: inactive

Results for Cn1c(=O)c2nc3ccccc3nc2n(C)c1=O ?
MrgX1 agonist: inactive; RGS4 block: inactive; MrgX1 antagonist: inactive; RGS4 pot: -7.5; MrgX1 PAM: inactive
